Data taken from the EternaBench riboswitch data.

Test system: MS2 coat protein
Experiment: apparent Kd, MS2 coat protein; higher = weaker binding; RNA-MaP array; FMN 200 µM where present
In short: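 Two titrations, one without ligand and one with constant ligand, were run with SNAP-549-labelled MS2 coat protein from 0.7 or 1.5 nM, doubling to 3 µM. The targets were designs transcribed by stalled E. coli RNA polymerase on Illumina sequencing-chip clusters, in 100 mM Tris-HCl pH 7.5, 80 mM KCl, 4 mM MgCl2, BSA, DTT, yeast tRNA and Tween-20. The apparent Kd is the median of filtered per-cluster binding-curve fits, with green signal normalised to red-channel RNA signal and control-cluster median Fmax.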

[1] = designed as: OFF switch for flavin mononucleotide, no ligand
[2] = ligand present: flavin mononucleotide, designed as: OFF switch for flavin mononucleotide
[3] = designed as: ON switch for flavin mononucleotide, no ligand
[4] = ligand present: flavin mononucleotide, designed as: ON switch for flavin mononucleotide

Sequence | apparent Kd [1] [nM] | apparent Kd [2] [nM] | apparent Kd [3] [nM] | apparent Kd [4] [nM]
AUCAUGUCAGGAUAUCUGAUAUGGAUCUUCGGAUCAAGUUCAGAGAAGGGACAUGAGGAUCACCCAUGUCGAAC | 25 | 42.4 |  | 
CGUGUUUCGUUGUAACCCAUUUACAUGAGGAUCACCCAUGUAGAGGAUAUAGGUCACCACGGUACCUAGAAGGCUGCAGGUGUG | 30.3 | 41 |  | 
GGAAGACAAAGUCUUCCAAAUCGAACAUGAGGAUCACCCAUGUAGGAUAUGCUACUCAAAGAGUAGCAGAAGGACAUGUGCUUU | 40.1 | 193 |  | 
AAGAAGUCAGGAUAUGCUAAAGAAAUAAAAAGAAAGAAAGAACAUGAGGAUCACCCAUGUAGAAGGGACAAGAA | 42.9 | 40.6 |  | 
GCACAUUUGUAAGGAUAUACAACAUGAGGAUCACCCAUGUGUUGGAAUUUAGUAGAAGGUACAGACAUGAGUAUCACUUUUGUA |  |  | 72.7 | 51.9
GUAACGCUUGACAUGAGGAUCACCCAUGUUAGAUUGUUAUGUCAGGAUAUAGUCUAGAAACUAGACUAGAAGGGAUAUGUUGCU |  |  | 59.3 | 29
CUCAGCUCGUCAGGAUAUACGUCACUGCUUCGGCAGUGUGGUAAGAUCACAUGAGGAUCACCCAUGUAGAAGGGACGAGCUGAA | 12.8 | 266 |  | 
ACAAGAUCAGGAUAUACAUGAGGAUCACCCAUGUUUAUCAAAAAAGGGCUUUCUUAAUGUAGAAGGGAUCUUGU | 84.5 | 64.1 |  | 
ACAAGGCAUGUAGGAUAUCCAUUGCGUCGCGAUGGAGAAGGACAACACACAUGAGGAUCACCCAUGUGGUCACCCAUGUCGUGU | 51.3 | 169 |  | 
CUUUAGCUAGGAUAUACAUGAGGAUCACCCAUGUUAGCGGUCAAUUGGGCCGCGGGUUGUAGAAGGAGCAUUAA | 32.5 | 53.4 |  | 
GUGGUCUGACAUGAGGAUCACCCAUGUGGAAUAAAUACGGGUUAGGAUAUCUUGAGGAUCACCCAAGAGAAGGGAUCGAUUGUU |  |  | 52.8 | 45
AUGACCUCAGUCAGGAUAUCGGCGCGGUGACGACUCGAGAAGGGACAUGAGGAUCACCCAUGUCUCGAUUAUAG | 15.4 | 22.2 |  | 
ACAUGAGGAUCACCCAUGUUCACAUAGGAUAUUGAUUAUAUUGGUUUUAGAAUAGUAAUUAACCUCAAGAAGGAUGCCAGUUCU |  |  | 13.3 | 10
AUGGACGUCGUAGGAUAUGUAGGAUUCUCGUACAUGAGGAUCACCCAUGUUGACGUCGAGGUCGGACAGAAGGGCGGUGUCUAU |  |  | 20.9 | 8.65
UGUCGGAGCAGAGGAUAUUACAUGAGGAUCACCCAUGUAUAAAAUGGAAGCUGGAAACAGCAAUGUAAGAAGGCUGCUCCGACA | 61.2 | 288 |  | 
GACUUGUCAGGAUAUCUUACAUUUGCAUCGUAGUUACCAUUGGAGAAGGGACAUGAGGAUCACCCAUGUUUGGU | 35.2 | 34.9 |  | 
GGCUACGUUUCGUAGCAGUGUCAUCGAGAAGGCCCUGACAUGAGGAUCACCCAUGUUGUUACAUGGGAGGAUAUCGAUGAUACG |  |  | 12.1 | 4.96
ACAUGAUCAGGAUAUACAUGAGGAUCACCCAUGUAUAUAAAAAAAAAACUUUCUUCAUGUAGAAGGGAUCUUGU | 16.6 | 26.3 |  | 
CAGGUAGACUGAGGAUAUACAAUAAAGACCUAGUCUAUCUAGGUCAUCACAUGAGGAUCACCCAUGUAGAAGGCAGUCUGCCUG | 18.5 | 38.2 |  | 
CCGACGAAAGUCGAACGAUGUAGCAGAAGGACAUGAGGAUCACCCAUGUCAGCUGUAACAGCCAUGUAGGAUAUGCUACAUCGG | 4.44 | 5.53 |  | 
AAGCGAAAGCUAAAAUAUCUAUCAGAGGAUAUUUAUGAUACAUGAGGAUCACCCAUGUGGCGCUGGGAGAAGGCUGAUAGAUAA |  |  | 12.9 | 6.79
UUGAAUUGAAACAUGAGGAUCACCCAUGUGUCAUAGUUGACAUAGGAUAUGCUUAUACUUUUAAAGCAGAAGGAUGACGAUACU |  |  | 19.8 | 7.46
UAGGUACAUGAGGAUCACCCAUGUGAGGAUAUAGUUGAAGAUUGCGAGAGGGAGAGGACUAGAAGGCACAGUGG | 50.5 | 69 |  | 
AGUACUCAAAGAGUACCCAUACGGACAUGAGGAUCACCCAUGUAGGAUAUGCUACUCAAAGAGUAGUAGAAGGACAUAUUCCUC | 9.52 | 20.3 |  | 
CUUAUACAUGAGGAUCACCCAUGUUAGGAUAUUCGCCCGCAUUGGAAGUCCGGUCUUGGAAGAAGGAACGUGGG | 36.8 | 59.1 |  | 
GAUCAACAUGAGGAUCACCCAUGUGAGGAUAUGAUACUAUGUACUUCGGUACAUAGUAUCAGAAGGCAUGUGAA | 78.1 | 111 |  | 
UAAAAGCUAGGAUAUACAUGAGGAUCACCCAUGUCAACCACACGGAUGCGCCGAGCAUGUAGAAGGAGCACCGG | 18.2 | 24.1 |  | 
UCAUGUUUAGAGGAUAUGAUUACUCUAGAGUGAUCAGAAGGCUAGACAUGAGGAUCACCCAUGUCAGAACAUGU | 34.4 | 24.8 |  | 

Sequence | apparent Kd [1] [nM] | apparent Kd [2] [nM] | apparent Kd [3] [nM] | apparent Kd [4] [nM]
CUCACGUUAGUAGGAUAUCCGACAUGAGGAUCACCCAUGUCACUACGCCUCUAGGGAAGGUGUAAGGAGAAGGGCUGAUAAAUA |  |  | 174 | 98
GGAUAGGACAGAGGAUAUACGUGCUAGAGCUACUAGCAAAAUUUCCUCACAUGAGGAUCACCCAUGUAGAAGGCUGUCCUAUCG | 15.6 | 463 |  | 
UUACUCAUGUAAGGAUAUGCAGCCGUUUCGGCUGCAGAAGGUACUAUAAUACAUGAGGAUCACCCAUGUCUUUUGAAUUUAGAC |  |  | 91.4 | 33.3
UGAGCAUGAGGAUAUACUUGGCGUGCGUGAGCACGAGGUUUACAUGAGGAUCACCCAUGUAGAAGGCAUGUUCU | 18.2 | 51.6 |  | 
CUCUAUCAUGUAGGAUAUGCGUGGCGAAGCUAUGCAGAAGGACAUGAGGAUCACCCAUGUCUUUCUGUCUGCGGACGGACAGGG | 33.1 | 69.2 |  | 
CCGCCAUGAGGAUAUCCAUCUGGAUCAGACUAGAUCCUGAUGGAGAAGGGACAUGAGGAUCACCCAUGUUGCGG | 62.8 | 55.1 |  | 
GGUACCAACACAGGAUAUGCUUUCCUUUGGGAAGCAGAAGGGUGAAACAUGAGGAUCACCCAUGUGGUGCCAGGGCGUGAGCCC |  |  | 1360 | 79.5
CCGGAAAUAGAGGAUAUCGUAUCGGAUACGAUACGAGAAGGCUAUACAUGAGGAUCACCCAUGUGUCCUACCGG | 16.4 | 40.5 |  | 
GAUCCGUCCUAGAAGGCCAUUCAACAUGAGGAUCACCCAUGUGCGAACUGGAGGAUAUAGGUGGGAUAGGCCUAGGGCCCGGUC |  |  | 9.38 | 6.12
UAGAUGGGAGGAUAUACGUAGAUACAGAUUCAUGUAGUGCUACAUGAGGAUCACCCAUGUAGAAGGCCCGUCUU | 39.4 | 330 |  | 
CAAUUUUGGAGUUCGUAUCGAUACAUGAGGAUCACCCAUGUAAAGGAUAUGAUCUAGUUUUUAGAUCAGAAGGUUACAUAGGCG | 54.9 | 25.8 |  | 
GGCGGAGUAGGAUAUACAUGAGGAUCACCCAUGUAACCUGAUGGCGUAGGUCUUCUAUGUAGAAGGGCUACGCC | 17.4 | 16.7 |  | 
CCAGCCCGUGCAGGAUAUACAUGAGGAUCACCCAUGUAGGAGAAUCCGCCGGUAGAAGGGUACGGACGGGCGUCUGACGCUUGU | 5.87 | 6.33 |  | 
UUACUAUCACAGAAGGGUAGAUAGUAUAUAGAUGCAGGAUAUGUGACAUGAGGAUCACCCAUGUUUCACCGACAUGAGGAUCAC | 60.4 | 66.2 |  | 
CAUGUCCUCACAGGAUAUGCACCACUUUGUGGUGCAGAAGGGUGGUUACAUGAGGAUCACCCAUGUGGACAUGAUAUAUUUAAU |  |  | 93.7 | 1150
UUAGAAUUGCAAGGAUAUCUAAUGUAGAUAGUAAGAGAAGGUGCUUGAUAGUUACAUGAGGAUCACCCAUGUAUUUGGGUUUAU |  |  | 395 | 375
UAGAUGGGAGGAUAUACGUAGAUGCGGAUUCGUGUGGUGCUACAUGAGGAUCACCCAUGUAGAAGGCCCGUCUU | 17.1 | 72.2 |  | 
GGAAAUCAUGUAGGAUAUGCAUGGCGAAGCUACGCAGAAGGACAUGAGGAUCACCCAUGUGCUAGCUACCGGAUACGGUGGCAA | 78.8 | 288 |  | 
CCGAGAAGGACAGGAUAUGGACAUGAGGAUCACCCAUGUACAUGGGAAUAUAUACUGAAUUUUUACUAGAAGGGUUACAUAAAU | 19.3 | 14.9 |  | 
GGAGCCGGUACUGAGGAUAUUCAUAUUAAAACAUGAGGAUCACCCAUGUAGGCCAGAAGGCCUUGGGAGAAGGCAGAUCGGCUCC |  |  | 408 | 25.9
GACUUUUCUGAGGAUAUUGCAUCAUACGAUUUAUAAGAAGGCAGAACAUGAGGAUCACCCAUGUGGGUUUUUAG | 41.7 | 91.1 |  | 
UCUAGACAUGAGGAUCACCCAUGUGAGGAUAUGAUGCGAUCGUCGAAAGACGAUAGCAUCAGAAGGCACAUAUG | 154 | 469 |  | 
ACAGAGGCUGACAUGAGGAUCACCCAUGUUAGAUUGUUAUGUCAGGAUAUUGUCUAGCAACUAGACAAGAAGGGACCCUCUGUG |  |  | 39.2 | 9.69
GCGUGGUUCUAGAAGGUGCUAGCGAUAAGCUAGCAAGGAUAUAGACAUGAGGAUCACCCAUGUCUAAGAGAAAUAGACACACGC | 4.56 | 5.09 |  | 
AUCAGCUCGUCAGGAUAUGCGUCACUGCGUCAGCAGUGUGGUAAGAUCACAUGAGGAUCACCCAUGUAGAAGGGACGAGCUGAU | 9.59 | 88.2 |  | 
CUCAAACAUGAGGAUCACCCAUGUGUUGUCGUGGGAGGAUAUCCCGGUUCGGUGGCGUCGGGAGAAGGCCUAUGUC |  |  | 68 | 35
GGAUGACAAAGUCAUCCUUAACGAACAUGAGGAUCACCCAUGUAGGAUAUGCUACUCAAAGAGUAGCAGAAGGACAUGUGUCUU | 31.1 | 159 |  | 
